One block for each compound: values may come before it. The source made the active and inactive calls. No cut-off for these calls is given here.
Legend:
Rattus norvegicus [1] = experiment: Uterotropic activity in sc dosed rat administered for 3 days relative to estradiol; type: functional, Uterus
In short: (§1)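 Immature female rats, 45–55 g, dosed daily for 3 days with sesame oil suspension (0.1 mL); vehicle controls. Uteri removed, cleaned, weighed (nearest 0.2 mg) next day. Expressed as percent activity relative to estradiol (sc) or ethynylestradiol (oral).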

Oryctolagus cuniculus [2] = species: Oryctolagus cuniculus; experiment: Displacement of [3H]estradiol from rabbit estrogen receptor after 24 hrs at 0.1 nM to 10 mM
In short: (§2)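 Uterine cytosol from TE buffer (Tris-HCl, 1 mM EDTA, pH 7.4) homogenate by ultracentrifugation. Competitor 0.1 nM–10 mM with constant label ([3H]estradiol 6000 cpm or [3H]progesterone 20000 cpm), 24 h at 4 °C, started by cytosol addition. Bound label isolated; RBA derived against unlabeled estradiol or progesterone standard curves.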

Rattus norvegicus [3] = experiment: Antifertility activity in sc dosed Sprague-Dawley rat assessed as no implantation administered for 5 days measured on day 10; type: functional
In short: (§3)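 Mated females dosed in sesame oil (0.1 mL) over 5 days from day 0 of pregnancy (sperm-positive day). Autopsy on day 10 of presumptive pregnancy; normal and resorbing fetuses counted. ED100 = dose (mg/kg/day) giving no implantation sites.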

[4] = target: T1, Progesterone receptor (Oryctolagus cuniculus) (UniProt P06186); experiment: Displacement of [3H]progesterone from rabbit progesterone receptor after 24 hrs at 0.1 nM to 10 mM; in short: as §2
T1 sequence (whole entry): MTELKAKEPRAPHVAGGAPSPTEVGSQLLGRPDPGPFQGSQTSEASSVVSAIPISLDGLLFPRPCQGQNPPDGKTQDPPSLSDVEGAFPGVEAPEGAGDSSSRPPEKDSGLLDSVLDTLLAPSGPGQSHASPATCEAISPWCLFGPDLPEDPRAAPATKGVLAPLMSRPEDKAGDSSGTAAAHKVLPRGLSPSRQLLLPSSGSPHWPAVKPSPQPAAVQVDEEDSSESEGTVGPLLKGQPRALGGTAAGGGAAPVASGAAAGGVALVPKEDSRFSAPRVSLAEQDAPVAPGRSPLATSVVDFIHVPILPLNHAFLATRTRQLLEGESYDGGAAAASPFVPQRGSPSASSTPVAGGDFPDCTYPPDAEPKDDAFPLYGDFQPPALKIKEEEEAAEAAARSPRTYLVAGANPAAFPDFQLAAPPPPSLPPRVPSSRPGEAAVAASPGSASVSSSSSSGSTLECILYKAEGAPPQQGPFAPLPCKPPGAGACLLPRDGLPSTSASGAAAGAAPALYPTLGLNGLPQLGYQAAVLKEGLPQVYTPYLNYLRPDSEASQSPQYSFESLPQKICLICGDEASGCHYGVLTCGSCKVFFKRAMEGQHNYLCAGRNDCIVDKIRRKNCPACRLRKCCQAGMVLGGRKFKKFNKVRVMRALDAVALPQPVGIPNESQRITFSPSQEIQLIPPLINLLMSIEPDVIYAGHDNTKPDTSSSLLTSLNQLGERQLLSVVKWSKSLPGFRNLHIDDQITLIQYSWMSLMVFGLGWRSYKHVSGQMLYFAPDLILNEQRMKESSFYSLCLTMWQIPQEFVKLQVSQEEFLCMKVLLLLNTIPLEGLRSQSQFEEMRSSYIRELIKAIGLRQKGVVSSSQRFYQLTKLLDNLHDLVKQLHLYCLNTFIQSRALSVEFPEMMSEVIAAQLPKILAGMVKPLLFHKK

Oryctolagus cuniculus [5] = experiment: Antiprogestational activity in Clauberg rabbit at 10 mg/kg/day, sc; type: functional, organism-based
In short: (§4)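 Immature rabbit (Clauberg); uterine stimulation measured for progestational activity, and its antagonism for antiprogestational activity.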

Oryctolagus cuniculus [6] = experiment: Progestational activity in Clauberg rabbit at 10 mg/kg/day, sc; type: functional, organism-based; in short: as §4
Rattus norvegicus [7] = experiment: Uterotropic activity in po dosed rat administered for 3 days relative to ethynylestradiol; type: functional, Uterus; in short: as §1
Rattus norvegicus [8] = experiment: Antifertility activity in Sprague-Dawley rat assessed as no implantation at 6.8 mg/kg/day, po administered for 5 days measured on day 10; type: functional, organism-based; in short: as §3
Rattus norvegicus [9] = experiment: Antiuterotropic activity in rat assessed as D-estradiol-induced increase in uterine weight inhibition of at 10 ug/kg/day, po administered for 3 days; type: functional, organism-based
In short: (§5)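 Immature female rats, 45–55 g, given estradiol together with test compound daily for three consecutive days as sesame oil suspension (0.1 mL); vehicle-only controls. Uteri excised, cleaned and weighed to nearest 0.2 mg the day after last treatment.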

Oryctolagus cuniculus [10] = experiment: Antiprogestational activity in Clauberg rabbit at 20 mg/kg/day, sc; type: functional, organism-based; in short: as §4
Oryctolagus cuniculus [11] = experiment: Progestational activity in Clauberg rabbit at 20 mg/kg/day, sc; type: functional, organism-based; in short: as §4
Rattus norvegicus [12] = experiment: Uterotropic activity in rat at 1 mg/kg/day, sc administered for 3 days relative to ethynylestradiol; settings: Uterus
Rattus norvegicus [13] = experiment: Antiandrogenic activity in rat assessed as inhibition of androgen stimulation of seminal vesicle at 30 mg/kg/day, sc; type: functional, organism-based
In short: (§6)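 Immature, castrated male rats; test compound assessed for ability to inhibit androgen stimulation of seminal vesicle, ventral prostate and levator ani weight.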

Rattus norvegicus [14] = experiment: Antiandrogenic activity in rat assessed as inhibition of androgen stimulation of ventral prostate at 30 mg/kg/day, sc; type: functional, organism-based; settings: Prostate gland; in short: as §6
Rattus norvegicus [15] = experiment: Antifertility activity in Sprague-Dawley rat assessed as no implantation at 4 mg/kg/day, sc administered for 5 days measured on day 10; type: functional, organism-based; in short: as §3
Rattus norvegicus [16] = experiment: Antiandrogenic activity in rat assessed as inhibition of androgen stimulation of levator ani weight at 30 mg/kg/day, sc; type: functional, organism-based; in short: as §6
Rattus norvegicus [17] = experiment: Antiuterotropic activity in rat assessed as D-estradiol-induced increase in uterine weight inhibition of at 5 mg/kg/day, sc administered for 3 days; type: functional, organism-based; in short: as §5
Oryctolagus cuniculus [18] = experiment: Progestational activity in Clauberg rabbit at 10 mg/kg/day, po; type: functional, organism-based; in short: as §4
Oryctolagus cuniculus [19] = experiment: Antiprogestational activity in Clauberg rabbit at 10 mg/kg/day, po; type: functional, organism-based; in short: as §4
Rattus norvegicus [20] = experiment: Antifertility activity in Sprague-Dawley rat assessed as no implantation at 10 mg/kg/day, sc administered for 5 days measured on day 10; type: functional, organism-based; in short: as §3

RBA [4]: 1.9
SMILES: CC(=O)[C@H]1CC[C@H]2C[C@@H]3[C@@H](CCC4CC(=O)C=C[C@H]43)C[C@@]21C (stereo partly specified)
Activity (Oryctolagus cuniculus [5]): inactive | Activity (Oryctolagus cuniculus [6]): inactive

RBA [4]: 1.2
SMILES: CC(=O)[C@H]1CC[C@H]2C[C@@H]3[C@@H](CCC4=CC(=O)CC[C@H]43)C[C@@]21C
Activity (Oryctolagus cuniculus [10]): inactive | Activity (Oryctolagus cuniculus [11]): inactive

RBA [4]: < 0.4 | RBA (Oryctolagus cuniculus [2]): 0.06
SMILES: C[C@]12C[C@@H]3CCC4=CC(=O)CC[C@H]4[C@@H]3C[C@@H]1CC[C@@H]2O
Activity (Rattus norvegicus [12]): inactive | Activity (Rattus norvegicus [13]): inactive | Activity (Rattus norvegicus [14]): inactive | Activity (Rattus norvegicus [15]): inactive | Activity (Rattus norvegicus [16]): inactive | Activity (Rattus norvegicus [17]): inactive

Further lines, the compound ahead of its results:

SMILES: C[C@]12C[C@@H]3CCc4cc(O)ccc4[C@@H]3C[C@@H]1CC[C@@H]2O
relative binding affinity (RBA) (Rattus norvegicus [1]): 0.02 | RBA (Oryctolagus cuniculus [2]): 2.9 | ED100 (Rattus norvegicus [3]): 1 mg/kg/day

SMILES: C#C[C@]1(O)CC[C@H]2C[C@H]3c4ccc(O)cc4CC[C@H]3C[C@@]21C
relative binding affinity (RBA) (Rattus norvegicus [7]): 0.18 | RBA [4]: < 0.4 | RBA (Oryctolagus cuniculus [2]): 4.4 | Activity (Rattus norvegicus [8]): inactive | Activity (Rattus norvegicus [9]): inactive

SMILES: C[C@]12C[C@@H]3CCC4=C(CCC(=O)C4)[C@@H]3C[C@@H]1CC[C@@H]2O
Activity (Rattus norvegicus [12]): inactive | Activity (Rattus norvegicus [13]): inactive | RBA [4]: < 0.4 | Activity (Rattus norvegicus [14]): inactive | RBA (Oryctolagus cuniculus [2]): < 0.085 | Activity (Rattus norvegicus [15]): inactive | Activity (Rattus norvegicus [16]): inactive | Activity (Rattus norvegicus [17]): inactive

SMILES: C#C[C@]1(O)CC[C@H]2C[C@@H]3[C@@H](CCC4=CC(=O)CC[C@H]43)C[C@@]21C
Activity (Oryctolagus cuniculus [18]): inactive | Activity (Oryctolagus cuniculus [19]): inactive | RBA [4]: 2

SMILES: COc1ccc2c(c1)CC[C@H]1C[C@@]3(C)C(=CC[C@@H]3OC(C)=O)C=C21
RBA [4]: < 0.4 | Activity (Rattus norvegicus [20]): inactive | RBA (Oryctolagus cuniculus [2]): < 0.025

— ChEMBL document CHEMBL3272247, “Synthesis, antifertility activity, and protein binding affinity of 7(8 leads to 11 alpha)abeo steroids” (1977)
